These results are taken from ChEMBL document CHEMBL4007452, “Discovery of an Orally Selective Inhibitor of Signal Transducer and Activator of Transcription 3 Using Advanced Multiple Ligand Simultaneous Docking” (J Med Chem, 2017).

Series [1] relates to Mus musculus. Briefly: Toxicity in BALB/c nude mouse xenografted with human MDA-MB-231 cells assessed as spleen damage at 2.5 to 10 mg/kg, po qd administered for 32 days by H&E staining based light microscopy. The series is classed as organism-based. To be noted: in vivo, 768 h. The procedure, abridged:
(§1)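 6-week-old female athymic SPF BALB/c nude mice received 5 x 10^6 MDA-MB-231 cells s.c. in the flank. Oral treatment began once tumors reached about 100 mm3, with 8 mice per group and a saline vehicle control. […] Treatment lasted 32 days. Heart, liver, spleen, lung and kidney were fixed 48 h in 10% neutral-buffered formaldehyde, paraffin-embedded, cut at 5 µm, H&E-stained and examined by light microscopy.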

The subject of series [2] is Mus musculus. Briefly: Toxicity in BALB/c nude mouse xenografted with human MDA-MB-231 cells assessed as liver damage at 2.5 to 10 mg/kg, po qd administered for 32 days by H&E staining based light microscopy. The series is classed as organism-based. To be noted: in vivo, 768 h. The essentials: as §1
The target in series [3] is T1, Signal transducer and activator of transcription 1-alpha/beta (Homo sapiens) (UniProt P42224).
T1 sequence (whole entry): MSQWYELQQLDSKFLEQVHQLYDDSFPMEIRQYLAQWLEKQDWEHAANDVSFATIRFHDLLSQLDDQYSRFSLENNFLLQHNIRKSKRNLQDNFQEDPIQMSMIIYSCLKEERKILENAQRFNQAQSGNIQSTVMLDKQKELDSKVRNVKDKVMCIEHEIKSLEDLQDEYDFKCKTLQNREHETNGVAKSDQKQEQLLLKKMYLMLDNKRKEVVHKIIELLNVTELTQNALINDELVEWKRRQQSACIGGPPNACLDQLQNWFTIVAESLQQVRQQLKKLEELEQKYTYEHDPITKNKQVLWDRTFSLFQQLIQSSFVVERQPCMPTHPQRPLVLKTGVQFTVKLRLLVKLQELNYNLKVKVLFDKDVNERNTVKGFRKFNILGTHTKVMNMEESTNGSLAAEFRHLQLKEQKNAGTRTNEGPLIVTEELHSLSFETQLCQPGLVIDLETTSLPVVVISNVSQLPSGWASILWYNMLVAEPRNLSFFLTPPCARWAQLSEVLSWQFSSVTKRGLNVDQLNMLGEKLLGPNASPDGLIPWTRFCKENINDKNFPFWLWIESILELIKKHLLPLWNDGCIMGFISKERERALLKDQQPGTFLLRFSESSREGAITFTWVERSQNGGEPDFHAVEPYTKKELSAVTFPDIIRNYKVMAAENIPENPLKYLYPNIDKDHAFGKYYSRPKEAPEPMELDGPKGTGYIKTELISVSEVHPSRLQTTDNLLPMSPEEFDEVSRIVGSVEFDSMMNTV
The experiment in a line: Inhibition of STAT1 dimerization in human MDA-MB-231 cells assessed as inhibition of STAT1-STAT1 DNA binding activity at 5 uM after 24 hrs by EMSA. Format: cell-based. The procedure, abridged:
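MDA-MB-231 cells were treated at 5 µM for 0-24 h before nuclear extract preparation. Extracts were incubated with biotin-labeled probe for 30 min at room temperature, then analysed by EMSA.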

Series [4] can be described thus: Clearance in Sprague-Dawley rat plasma at 1 mg/kg, iv measured after 24 hrs by UPLC analysis. Format: ADME, organism-based. The essentials:
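Parameters were derived from the concentration-time profiles. The bioanalytical method was validated to FDA guidelines for selectivity, linearity, LLOQ, accuracy, precision, recovery, matrix effect and stability.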

The target in series [5] is T2, Signal transducer and activator of transcription 5B (Homo sapiens) (UniProt P51692).
T2 sequence (whole entry): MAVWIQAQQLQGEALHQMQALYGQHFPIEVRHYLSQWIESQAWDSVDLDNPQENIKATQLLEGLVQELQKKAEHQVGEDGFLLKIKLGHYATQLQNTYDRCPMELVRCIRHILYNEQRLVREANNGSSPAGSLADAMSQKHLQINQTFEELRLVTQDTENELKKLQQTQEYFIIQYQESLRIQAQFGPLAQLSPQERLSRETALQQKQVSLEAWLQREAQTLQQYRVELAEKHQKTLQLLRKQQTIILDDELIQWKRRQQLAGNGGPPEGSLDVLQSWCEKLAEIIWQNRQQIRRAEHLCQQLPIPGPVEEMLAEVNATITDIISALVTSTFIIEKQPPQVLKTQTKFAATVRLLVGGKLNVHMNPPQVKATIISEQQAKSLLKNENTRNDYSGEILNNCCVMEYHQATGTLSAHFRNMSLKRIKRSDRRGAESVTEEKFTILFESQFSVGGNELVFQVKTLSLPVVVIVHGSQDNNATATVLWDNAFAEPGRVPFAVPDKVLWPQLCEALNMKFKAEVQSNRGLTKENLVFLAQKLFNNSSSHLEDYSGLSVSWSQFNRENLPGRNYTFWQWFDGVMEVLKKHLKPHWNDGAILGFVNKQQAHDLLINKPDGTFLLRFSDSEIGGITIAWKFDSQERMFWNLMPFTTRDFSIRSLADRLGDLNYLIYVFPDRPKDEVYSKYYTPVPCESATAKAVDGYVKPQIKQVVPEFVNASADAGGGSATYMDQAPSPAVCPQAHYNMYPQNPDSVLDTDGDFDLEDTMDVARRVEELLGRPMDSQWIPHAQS
The experiment in a line: Binding affinity to STAT5B (unknown origin) after 30 mins by fluorescence polarization assay. The essentials:
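A competitive fluorescence polarization assay measured displacement of fluorescent phosphopeptide from the SH2 domain of purchased STAT1 or STAT5 protein, using the corresponding peptides.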

Series [6] deals with Mus musculus. The experiment in a line: Toxicity in BALB/c nude mouse xenografted with human MDA-MB-231 cells assessed as lung damage at 2.5 to 10 mg/kg, po qd administered for 32 days by H&E staining based light microscopy. The note with it: in vivo, 768 h. The series is classed as organism-based. The essentials: as §1
Series [7] addresses Epidermal growth factor receptor (Homo sapiens) (UniProt P00533). The experiment in a line: Inhibition of EGFR in human UW426 cells assessed as reduction in p-ERK1/2 (T202/Y204) level at 1 to 2.5 uM after 24 hrs by immunoblot analysis. Format: cell-based. The procedure, abridged:
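UW426 cells at 60–80% confluence were treated 24 h at 1-2.5 µM with 10% FBS, against a DMSO control, then immunoblotted.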

The next series deals with Rattus norvegicus. Briefly: AUMC (0 to infinity) in Sprague-Dawley rat plasma at 10 mg/kg, po measured after 24 hrs by UPLC analysis. Format: ADME, organism-based. The note with it: in vivo. The procedure, abridged: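 Rat plasma sampled from 2 min to 24 h after a single i.v. (1 mg/kg) or p.o. (10 mg/kg) dose. Parameters were derived from the concentration-time profiles. The bioanalytical method was validated to FDA guidelines for selectivity, linearity, LLOQ, accuracy, precision, recovery, matrix effect and stability.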

A short description of series [8]: Oral bioavailability in Sprague-Dawley rat at 10 mg/kg measured after 24 hrs by UPLC analysis. Format: ADME, organism-based. The note with it: in vivo.
Series [9] has as its target Epidermal growth factor receptor (Homo sapiens) (UniProt P00533). The experiment in a line: Inhibition of EGFR in human MDA-MB-231 cells assessed as reduction in p-Akt level at 2.5 to 5 uM after 12 hrs by immunoblot analysis. The series is classed as cell-based. The essentials:
(§2)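 MDA-MB-231 cells at 60–80% confluence were treated 12 h with 10% FBS at 2.5-10 µM or 2.5-5 µM, against a DMSO control. Whole-cell lysates were immunoblotted, with bands quantified as percent of control.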

The test system of another series is MDA-MB-231. The experiment in a line: Effect on total STAT3 level in human MDA-MB-231 cells at 2.5 to 5 uM after 12 hrs by immunoblot analysis. Format: ADME, cell-based. To be noted: mda-mb-231, 12 h. The procedure, abridged:
as §2

Molecules are shown by their SMILES. Active and inactive are the calls of the source. The rule behind the calls is not given here.

Sequence of Epidermal growth factor receptor (Homo sapiens) (P00533 whole entry): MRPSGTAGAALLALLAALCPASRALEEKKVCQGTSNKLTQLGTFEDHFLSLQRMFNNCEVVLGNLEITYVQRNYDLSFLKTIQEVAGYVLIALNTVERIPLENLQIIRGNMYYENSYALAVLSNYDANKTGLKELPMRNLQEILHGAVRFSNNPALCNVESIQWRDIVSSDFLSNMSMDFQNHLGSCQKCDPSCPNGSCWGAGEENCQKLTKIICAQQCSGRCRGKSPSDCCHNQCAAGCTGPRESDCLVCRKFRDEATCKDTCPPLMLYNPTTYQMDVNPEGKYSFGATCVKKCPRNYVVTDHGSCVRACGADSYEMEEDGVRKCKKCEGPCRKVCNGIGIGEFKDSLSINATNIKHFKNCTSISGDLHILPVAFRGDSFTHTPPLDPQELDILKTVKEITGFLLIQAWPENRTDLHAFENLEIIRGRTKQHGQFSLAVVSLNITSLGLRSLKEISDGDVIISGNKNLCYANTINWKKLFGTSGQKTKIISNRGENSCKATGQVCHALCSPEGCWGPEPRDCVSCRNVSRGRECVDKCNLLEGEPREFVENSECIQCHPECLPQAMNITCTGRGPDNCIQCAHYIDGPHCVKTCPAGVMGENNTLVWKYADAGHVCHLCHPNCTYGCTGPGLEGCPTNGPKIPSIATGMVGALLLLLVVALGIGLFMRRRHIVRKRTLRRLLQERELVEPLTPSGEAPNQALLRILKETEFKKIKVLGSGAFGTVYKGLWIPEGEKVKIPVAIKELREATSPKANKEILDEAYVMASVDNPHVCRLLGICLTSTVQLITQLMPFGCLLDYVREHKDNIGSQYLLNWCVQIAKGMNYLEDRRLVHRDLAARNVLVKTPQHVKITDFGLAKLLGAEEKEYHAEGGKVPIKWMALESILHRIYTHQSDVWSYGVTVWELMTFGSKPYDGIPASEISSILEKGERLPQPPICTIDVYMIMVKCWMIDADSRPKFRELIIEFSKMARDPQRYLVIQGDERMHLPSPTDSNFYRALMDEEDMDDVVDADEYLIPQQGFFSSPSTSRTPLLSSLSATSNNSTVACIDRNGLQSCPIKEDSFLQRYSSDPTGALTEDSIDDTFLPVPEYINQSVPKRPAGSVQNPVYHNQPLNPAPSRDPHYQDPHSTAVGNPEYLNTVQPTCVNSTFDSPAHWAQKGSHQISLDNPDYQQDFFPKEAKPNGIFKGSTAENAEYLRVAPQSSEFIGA

`NS(=O)(=O)c1cccc2c1C(=O)C=C(Nc1ccccc1N1CCNCC1)C2=O`: the Activity entry in the series on Mus musculus [1], in the series on Mus musculus [2], in the series with Mus musculus [6] and with MDA-MB-231 was “Non-Toxic” each time. In addition, the inhibition result in series [3] was “Active”. Also, the clearance in series [4] is 5.26 L/h/kg. In [5], the outcome was inactive. Moreover, the inhibition result in series [7] and in series [9] was “inactive” in each case. Further, in the series on Rattus norvegicus, the AUMC turned out to be 2002.1 hr2.ng/ml. Moreover, in series [8], the bioavailability amounted to 44.7%.
